Results: ChEMBL document CHEMBL3232979, “Discovery of a novel series of orally active nociceptin/orphanin FQ (NOP) receptor antagonists based on a dihydrospiro(piperidine-4,7'-thieno[2,3-c]pyran) scaffold” (J Med Chem, 2014)
Activity calls are given as the source filed them. The calls are words filed in the database; no cut-off is given here.

Key:
[1] = target: Kappa-type opioid receptor (Homo sapiens, UniProt P41145); test: Displacement of [3H]-diprenorphine from human kappa opioid receptor after 120 mins by cell based assay
In short: (§1)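 Radioligand binding with [3H]-diprenorphine on membranes from CHO cells overexpressing recombinant human kappa, mu or delta opioid receptor; Ki determined.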

Nociceptin receptor = Nociceptin receptor (Homo sapiens, UniProt P41146); test: Displacement of [3H]-nociceptin from human recombinant NOP receptor expressed in CHO cells after 60 mins by scintillation counting; type: cell-based
[2] = Volume of distribution in Sprague-Dawley rat at 1 mg/kg, iv; type: ADME, organism-based; set-up: dose 1 mg/kg, route intravenous; details: in vivo
In short: (§2)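 Male Sprague-Dawley rats (n = 3 per treatment), fasted 4–24 h, dosed iv bolus at 1 mg/kg or po at 3 or 10 mg/kg in 20% (w/w) Captisol in 25 mM phosphate buffer pH 2. Arterial blood sampled 0–16 or 24 h into EDTA, and plasma protein-precipitated with internal standard. LC-MS/MS quantitation against plasma standard curve (1–50 000 ng/mL). Noncompartmental analysis. F = dnAUCpo/dnAUCiv.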

[3] = AUC (0 to infinity) in Sprague-Dawley rat at 10 mg/kg, po; type: ADME, organism-based; set-up: time infinity, dose 10 mg/kg, route oral; details: plasma; in short: as §2
[4] = target: Delta-type opioid receptor (Homo sapiens, UniProt P41143); test: Displacement of [3H]-diprenorphine from human delta opioid receptor after 120 mins by cell based assay; in short: as §1
[5] = Plasma clearance in Sprague-Dawley rat at 1 mg/kg, iv; type: ADME, organism-based; set-up: dose 1 mg/kg, route intravenous; in short: as §2
Rattus norvegicus [6] = test: Ex vivo receptor occupancy of NOP receptor in Sprague-Dawley rat brain at 10 mg/kg, po after 24 hrs by LC-MS/MS analysis; type: functional
In short: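 Male Sprague-Dawley rats, 220–300 g, 12 h light:dark cycle, free chow and water. A single oral 10 mg/kg dose or oral vehicle was given. 24 h later, nonlabeled tracer was given as an iv tail-vein bolus at 3 μg/kg. Brain was taken 40 min after tracer (hypothalamus, striatum), homogenized in ACN with 0.1% formic acid, centrifuged, diluted with water and read by LC-MS/MS.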

[7] = Plasma elimination half life in Sprague-Dawley rat at 1 mg/kg, iv; type: ADME, organism-based; set-up: dose 1 mg/kg, route intravenous; details: read-out: beta t1/2 (converted); in short: as §2
[8] = Oral bioavailability in Sprague-Dawley rat at 10 mg/kg; type: ADME, organism-based; details: in vivo; in short: as §2
Mu-type opioid receptor = Mu-type opioid receptor (Homo sapiens, UniProt P35372); test: Displacement of [3H]-diprenorphine from human mu opioid receptor after 120 mins by cell based assay; in short: as §1
[9] = Metabolic stability in rat hepatic microsomes assessed as GSH-adduct formation; type: ADME, Liver, Microsome
In short: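 GSH trapping: compounds incubated with rat hepatic microsomes and glutathione; metabolite profiling by LC/MS for GSH conjugates.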

Rattus norvegicus [10] = test: Reversal of Ro64-6198-incued hypothermia in Sprague-Dawley rat at 0.1 to 0.3 mg/kg, po administered 60 mins before Ro64-6198 challenge measured after 120 mins; type: functional, organism-based
In short: (§3)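 Male Sprague-Dawley rats, 225 g, housed 2 per cage, acclimated at least 90 min. Rectal temperature was taken, then oral gavage of vehicle or test compound (0.03, 0.1 or 0.3 mg/kg). A second temperature was taken at 60 min, then Ro64-6198 (6 mg/kg sc) or vehicle was given, and a third temperature 120 min later. Between-group ANOVA with Dunnett posthoc tests against vehicle and agonist controls.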

Rattus norvegicus [11] = test: Toxicity in Sprague-Dawley rat assessed as basal body temperature at 0.03 to 0.3 mg/kg, po after 60 mins; details: in vivo, 1 h
Rattus norvegicus [12] = test: Reversal of Ro64-6198-incued hypothermia in po dosed Sprague-Dawley rat administered 60 mins before Ro64-6198 challenge measured after 120 mins; type: functional, organism-based; in short: as §3
[13] = AUC (0 to infinity) in Sprague-Dawley rat at 3 mg/kg, po; type: ADME, organism-based; set-up: time infinity, dose 3 mg/kg, route oral; details: plasma; in short: as §2
[14] = Oral bioavailability in Sprague-Dawley rat at 3 mg/kg; type: ADME, organism-based; details: in vivo; in short: as §2

Delta-type opioid receptor, sequence (P41143 whole entry): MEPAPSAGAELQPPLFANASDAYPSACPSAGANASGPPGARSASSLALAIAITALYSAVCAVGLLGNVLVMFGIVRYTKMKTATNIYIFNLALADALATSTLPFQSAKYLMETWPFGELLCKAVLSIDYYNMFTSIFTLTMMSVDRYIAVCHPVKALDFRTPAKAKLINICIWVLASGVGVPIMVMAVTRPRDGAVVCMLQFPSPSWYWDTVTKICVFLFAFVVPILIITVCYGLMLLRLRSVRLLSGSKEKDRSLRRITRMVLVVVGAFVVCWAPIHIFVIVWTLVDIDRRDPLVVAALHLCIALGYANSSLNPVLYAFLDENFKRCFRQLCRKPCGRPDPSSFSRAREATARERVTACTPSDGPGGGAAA
Mu-type opioid receptor, sequence (P35372 whole entry): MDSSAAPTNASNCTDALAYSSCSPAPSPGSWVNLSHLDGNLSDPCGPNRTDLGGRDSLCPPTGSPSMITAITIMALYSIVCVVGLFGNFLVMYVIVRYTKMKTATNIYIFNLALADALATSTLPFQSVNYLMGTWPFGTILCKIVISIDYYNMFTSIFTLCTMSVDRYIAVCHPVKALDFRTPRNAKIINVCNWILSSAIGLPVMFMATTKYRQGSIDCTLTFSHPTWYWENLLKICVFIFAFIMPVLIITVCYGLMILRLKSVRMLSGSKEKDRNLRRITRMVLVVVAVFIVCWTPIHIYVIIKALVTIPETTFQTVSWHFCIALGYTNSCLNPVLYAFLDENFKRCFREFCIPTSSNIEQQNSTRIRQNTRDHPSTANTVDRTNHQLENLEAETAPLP
Kappa-type opioid receptor, sequence (P41145 whole entry): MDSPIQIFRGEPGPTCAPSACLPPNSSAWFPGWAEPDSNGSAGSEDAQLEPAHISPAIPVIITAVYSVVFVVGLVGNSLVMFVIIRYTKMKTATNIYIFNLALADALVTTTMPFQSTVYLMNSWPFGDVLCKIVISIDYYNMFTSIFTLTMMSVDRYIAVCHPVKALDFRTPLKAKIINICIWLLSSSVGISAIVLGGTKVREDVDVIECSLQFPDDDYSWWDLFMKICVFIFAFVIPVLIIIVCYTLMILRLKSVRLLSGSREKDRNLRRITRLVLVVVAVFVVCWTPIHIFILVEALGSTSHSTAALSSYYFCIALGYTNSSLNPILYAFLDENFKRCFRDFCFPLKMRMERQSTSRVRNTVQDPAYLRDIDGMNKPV
Nociceptin receptor, sequence (P41146 whole entry): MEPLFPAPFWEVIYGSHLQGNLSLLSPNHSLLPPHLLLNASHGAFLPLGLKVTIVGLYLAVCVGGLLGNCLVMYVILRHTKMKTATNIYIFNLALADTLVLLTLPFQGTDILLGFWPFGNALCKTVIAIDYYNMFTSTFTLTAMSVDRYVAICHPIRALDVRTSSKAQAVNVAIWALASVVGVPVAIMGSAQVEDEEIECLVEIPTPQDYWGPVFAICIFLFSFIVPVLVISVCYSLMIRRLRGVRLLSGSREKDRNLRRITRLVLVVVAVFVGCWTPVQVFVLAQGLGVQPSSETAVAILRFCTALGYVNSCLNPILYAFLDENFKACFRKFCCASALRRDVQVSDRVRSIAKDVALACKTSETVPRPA

Row | SMILES | Ki [1] | Ki (Nociceptin receptor) | Ki [4] | Occ (Rattus norvegicus [6]) | Ki (Mu-type opioid receptor) | other results
1 | Cc1nn(-c2c(F)cccc2CO)cc1CN1CCC2(CC1)OCC(F)(F)c1cc(Cl)sc12.O=C(O)C(O)C(O)C(=O)O | > 375 nM | 0.114 nM | > 375 nM | 87% | > 375 nM | Vd [2]: 12.7 L/kg; AUC(0-inf) [3]: 1.28 µg·h/mL; clearance [5]: 3.63 L/h/kg; half-life [7]: 3.9 h; bioavailability [8]: 51%
2 | Cc1nn(-c2ncccc2CN(C)C)cc1CN1CCC2(CC1)OCC(F)(F)c1cc(Cl)sc12.O=C(O)C(O)C(O)C(=O)O | > 375 nM | 0.371 nM | > 375 nM | 72% | > 375 nM | 
3 | CNCc1cccc(F)c1-n1cc(CN2CCC3(CC2)OCC(F)(F)c2cc(Cl)sc23)c(C)n1.O=C(O)C(O)C(O)C(=O)O | > 375 nM | 0.097 nM | > 375 nM | 100% | > 375 nM | 
4 | Cc1nn(-c2c(F)cccc2C(N)=O)cc1CN1CCC2(CC1)OCCc1cc(F)sc12 |  | 0.0954 nM |  |  |  | 
5 | COCc1cccnc1-n1cc(CN2CCC3(CC2)OCC(F)(F)c2cc(Cl)sc23)c(C)n1.O=C(O)C(O)C(O)C(=O)O | > 375 nM | 0.185 nM | > 375 nM | 90% | > 375 nM | Stability [9]: Stable
6 | Cc1nn(-c2ncccc2CO)cc1CN1CCC2(CC1)OCC(F)(F)c1cc(Cl)sc12.O=C(O)C(O)C(O)C(=O)O | > 375 nM | 0.105 nM | > 375 nM | 62% | > 375 nM | Activity (Rattus norvegicus [10]): Active; Vd [2]: 5.3 L/kg; AUC(0-inf) [3]: 4.1 µg·h/mL; clearance [5]: 1.43 L/h/kg; Activity (Rattus norvegicus [11]): Non-toxic; half-life [7]: 3.8 h; Activity (Rattus norvegicus [12]): Dose-dependent effect; bioavailability [8]: 57%
7 | Cc1nn(-c2c(F)cccc2CN(C)C)cc1CN1CCC2(CC1)OCCc1cc(Cl)sc12 |  | 0.122 nM |  |  |  | 
8 | Cc1nn(-c2c(F)cccc2F)cc1CN1CCC2(CC1)OCCc1cc(F)sc12 |  | 0.0711 nM |  |  |  | 
9 | Cc1nn(-c2ncccc2F)cc1CN1CCC2(CC1)OCCc1cc(F)sc12 |  | 0.139 nM |  |  |  | 
10 | COCc1cccnc1-n1cc(CN2CCC3(CC2)OCCc2cc(Cl)sc23)c(C)n1 |  | 0.0908 nM |  |  |  | 
11 | Cc1nn(-c2ncccc2-c2ncc[nH]2)cc1CN1CCC2(CC1)OCC(F)(F)c1cc(Cl)sc12 | > 375 nM | 0.0916 nM | > 375 nM | 88% | > 375 nM | 
12 | Cc1nn(-c2ncccc2F)cc1CN1CCC2(CC1)OCC(F)(F)c1cc(Cl)sc12.O=C(O)C(O)C(O)C(=O)O | > 375 nM | 0.176 nM | > 375 nM | 55% | > 375 nM | AUC(0-inf) [13]: 1.81 µg·h/mL; Vd [2]: 13.6 L/kg; clearance [5]: 1.19 L/h/kg; bioavailability [14]: 62%; half-life [7]: 12.1 h
13 | COCc1cccnc1-n1cc(CN2CCC3(CC2)OCCc2cc(F)sc23)c(C)n1 |  | 0.0939 nM |  |  |  | 
14 | Cc1nn(-c2c(F)cccc2F)cc1CN1CCC2(CC1)OCC(F)(F)c1cc(Cl)sc12.O=C(O)C(O)C(O)C(=O)O | > 375 nM | 0.172 nM | > 375 nM | 49% | > 375 nM | AUC(0-inf) [13]: 0.438 µg·h/mL; Vd [2]: 28.2 L/kg; clearance [5]: 3.17 L/h/kg; bioavailability [14]: 49%; half-life [7]: 10.8 h
15 | Cc1nn(-c2c(F)cccc2CN(C)C)cc1CN1CCC2(CC1)OCCc1cc(F)sc12 |  | 0.0648 nM |  |  |  | 
16 | Cc1nn(-c2c(F)cccc2CN(C)C)cc1CN1CCC2(CC1)OCC(F)(F)c1cc(Cl)sc12.O=C(O)C(O)C(O)C(=O)O | > 375 nM | 0.145 nM | > 375 nM | 97% | > 375 nM | 
